Hck-Nef inh: inhibitors of Nef-activated human Hck kinase, primary screen, biochemical, Z-Lyte FRET, 384-well, Hck-YEEI | Recombinant Hck-YEEI plus Nef, Z-Lyte FRET kinase assay | inhibition, % at 20 µM | actives 0.68% (n = 220,000);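 active = Hck-Nef kinase inhibition above about 50%, limit read from the data; inactive = inhibition below that limit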;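 also: 0% = DMSO with Hck plus Nef and 100% = Hck alone without Nef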
Runt-SMMHC FRET: inhibitors of RUNX1 Runt–CBFb-SMMHC binding, primary screen, biochemical, FRET, Cerulean-Runt, Venus-CBFb-SMMHC, uHTS; actives 0.74% (n = 220,000); Runt-related transcription factor 1 (Homo sapiens) + Core-binding factor subunit beta …; Cerulean-Runt/Venus-CBFb-SMMHC FRET ratio 530/480, 1 h; inhibition, % at 20 µM;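 active = mean inhibition across duplicate retests at 20 µM reaching about 50%, limit read from the data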;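 also: 0% = DMSO wells and 100% = wells with excess untagged CBFb-SMMHC; inhibitors lower the FRET ratio by blocking Runt binding to CBFb-SMMHC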
Target sequence (Q01196 whole entry, looked up): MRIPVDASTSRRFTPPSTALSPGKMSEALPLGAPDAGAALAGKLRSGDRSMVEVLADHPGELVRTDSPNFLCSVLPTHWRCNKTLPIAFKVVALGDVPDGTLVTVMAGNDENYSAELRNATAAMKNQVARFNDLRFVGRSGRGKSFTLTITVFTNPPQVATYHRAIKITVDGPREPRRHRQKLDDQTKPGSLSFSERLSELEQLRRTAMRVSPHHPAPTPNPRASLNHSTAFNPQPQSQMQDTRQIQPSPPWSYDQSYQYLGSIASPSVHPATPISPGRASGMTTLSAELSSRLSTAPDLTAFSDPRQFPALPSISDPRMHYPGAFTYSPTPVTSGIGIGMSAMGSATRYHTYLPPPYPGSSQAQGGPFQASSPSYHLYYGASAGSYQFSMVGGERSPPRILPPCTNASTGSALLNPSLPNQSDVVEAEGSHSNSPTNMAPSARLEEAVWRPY
Target sequence (Q13951 whole entry, looked up): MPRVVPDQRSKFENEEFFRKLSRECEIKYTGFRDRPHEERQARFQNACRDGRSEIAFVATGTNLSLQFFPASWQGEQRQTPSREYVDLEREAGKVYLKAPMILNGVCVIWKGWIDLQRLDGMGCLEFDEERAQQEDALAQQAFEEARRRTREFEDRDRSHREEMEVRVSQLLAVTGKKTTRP
Runt-CBFb FRET: inhibitors of RUNX1 Runt–CBFb binding, primary screen, biochemical, FRET, Cerulean-Runt, Venus-CBFb, uHTS; Runt-related transcription factor 1 (Homo sapiens) + Core-binding factor subunit beta …; Cerulean-Runt/Venus-CBFb FRET ratio 530/480, 1 h; inhibition, % at 20 µM; actives 0.46% (n = 220,000);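 active = inhibition over about 50% at 20 µM in the single-dose screen, limit read from the data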;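 also: 0% = DMSO wells and 100% = excess unlabeled CBFb competitor control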
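Measured by: fluorescence energy transfer, 422 nm excitation, 530/480 nm emission; test system: Cerulean-tagged RUNX1 Runt domain (FRET donor) fusion protein; buffer or medium: Tris pH 7.5 buffer with BSA; compound: one dose, 20 µM compound, 1% DMSO; times: two 1 h room-temperature incubations shielded from light; benchmarks: unlabeled CBFb 5 µM, positive control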
RanGTP-Imp inh: inhibitors of RanGTP-importin-beta interaction, primary screen, biochemical, FRET, CFP-Ran, YFP-importin-beta, homogeneous. Ran GTPase (GTP-bound) - importin-beta complex. cell-free CFP-Ran/YFP-importin-beta FRET ratio. inhibition, % (test concentration not listed). actives 1.1% (n = 300,000);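 active = more than half of the replicate wells show a fall in the fluorescence ratio signal beyond about 16%, limit read from the data, passing the limit was not always enough; inconclusive = exactly half of the replicate wells pass the set limit; inactive = fewer than half of replicates pass the limit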;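 also: 0% = DMSO wells and 100% = Ran loaded with GDP instead of GTP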
Tb hexokinase: Trypanosoma brucei hexokinase 1 inhibitors, primary screen, biochemical, G6PDH-coupled NADH absorbance, MLSCN library. hexokinase 1 [Trypanosoma brucei]. inhibition, % at 10 µM. recombinant TbHK1, G6PDH-coupled NADH A340. actives 0.11% (n = 220,000);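 active = inhibition of 50% or more in the single-dose primary screen; inactive = inhibition below 50%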
Hck Nef conf: retest of Hck:Nef kinase inhibitor hits, confirmation, biochemical, Z-Lyte FRET, 384-well, p-Tyr peptide counterscreen | shares compounds with Hck-Nef inh | actives 28% (n = 1,300) | calls only at 10 µM | Recombinant Hck-YEEI:Nef, Z-Lyte FRET kinase assay;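 active = average inhibition of at least 50%, with Z-scores no higher than 3 in both the phospho-tyrosine peptide and fluorescence counterscreens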
* marks the source's active call; other numbers are inactive results; i = inactive; ? = inconclusive; . = no result given; + = active, no number. This is a sample that favours compounds with a hit; in the whole collection about 1.9% have one here.

SMILES	Hck-Nef inh	Runt-SMMHC FRET	Runt-CBFb FRET	RanGTP-Imp inh	Tb hexokinase	Hck Nef conf
CCCn1c(NC(=O)c2ccc(Cl)c(S(=O)(=O)N3CCCC3)c2)nc2ccccc21	73*	4	1	-1	-10	+
COc1ccc(NC(=O)c2ccc(S(=O)(=O)N3CCOCC3)o2)cc1	2	1	1	2	-24	.
CCCC(C)NC(=O)c1cc(C(=O)OC)cc([N+](=O)[O-])c1 (centres undefined)	-2	2	-2	0	2	.
CC(C)N(Cc1ccccc1)C(=O)CN1C(=O)NC(Cc2ccccc2)(c2ccccc2)C1=O (centres undefined)	.	.	.	2	.	.
O=C(Cn1cc(C(F)(F)F)cc(Cl)c1=O)Nc1cc(Cl)cc(Cl)c1	16	3	1	9	2	.
COC(=O)c1c(NC(=O)CCS(=O)(=O)c2ccccc2)sc2c1CCN(C)C2	.	.	.	79*	.	.
O=C(CSc1nc2ccccc2o1)Nc1nccs1	17	-2	0	?	2	.
O=c1c2ccccc2sn1-c1cc(S(=O)(=O)N2CCOCC2)ccc1N1CCOCC1	93*	29	2	7	50*	+
CC(=O)C1C(c2ccc3ncccc3c2)NC(=O)NC1(O)C(F)(F)F (centres undefined)	52*	-1	0	-1	5	i
N#CC1=C2SCN(Cc3ccccc3)CN2C(=O)CC1c1ccc2c(c1)OCO2 (centres undefined)	0	24	29	?	-8	.
CSc1ccccc1OCc1cc(C(=O)N[C@H]2CCCCNC2=O)no1	.	.	.	0	.	.
Fc1cccc(Cl)c1CSc1nnc(CN2CCOCC2)n1-c1ccccc1	96*	0	0	-1	2	i
CN1CCN(C2=CC3=CC(=C(C#N)C#N)CCC3CC2)CC1 (centres undefined)	0	88*	-27	.	3	.
C/C(=N\Nc1ccc(S(N)(=O)=O)cc1[N+](=O)[O-])c1ccc2c(c1)OCO2	65*	-2	-1	-2	-19	+
COc1ccc(NC(=O)c2cccs2)cc1	-7	2	-2	?	0	.
CC(=O)N(C)/C=C1\Sc2ccccc2C1=O	3	76*	30	?	-2	.
NC(=S)n1[nH]c(-c2ccc([N+](=O)[O-])cc2)c(N=Nc2ccc(Cl)cc2)c1=O	71*	-10	-4	.	-2	+
O=C(Oc1ccc(Cl)c2cccnc12)C12CC3CC(CC(C3)C1)C2	1	-1	-2	-4	0	.
COc1cc(C2CC(=O)C3=C(C2)Nc2ncnn2C3c2cccs2)cc(OC)c1OC (centres undefined)	14	32	26	4	-23	.
CCC(C)C1Nc2ccc(C(=O)NCCc3ccc(OC)c(OC)c3)cc2NC1=O (centres undefined)	.	.	.	-2	.	.
O=C(CSc1nnc(SCc2ccccc2)s1)N/N=C/c1c[nH]c2ccccc12	95*	-54	.	-7	-28	+
Cc1cc(C)c2nc(N3CCCN(C(=O)c4cnccn4)CC3)c(C#N)cc2c1	15	31	11	39*	-1	.
Cn1ccnc1SCC(=O)Nc1ccc(Cl)cn1	15	1	15	0	0	.
Cn1cc(Br)c(C(=O)Nc2sc3c(c2C(N)=O)CCC3)n1	-1	-5	2	6	-12	.
Cc1ccc(CN2C(=O)N/C(=C\c3ccc(-c4ccc(C(=O)O)cc4C)o3)C2=O)cc1	60*	84*	110*	.	5	i
SMILES	Hck-Nef inh	Runt-SMMHC FRET	Runt-CBFb FRET	RanGTP-Imp inh	Tb hexokinase	Hck Nef conf
CC(=O)Nc1ccc(-c2csc(NC(=O)C3CC(=O)N(c4ccc5c(c4)OCCO5)C3)n2)cc1 (centres undefined)	51*	-4	-1	-4	-17	i
COc1ccccc1NS(=O)(=O)c1cccc(NC(=O)c2sc3ccccc3c2Cl)c1	154*	-1	1	1	-1	i
CCN1CCN(Cc2ccc(NC(=O)c3ccc(C)c(NC(=O)c4ccnnc4)c3)cc2C(F)(F)F)CC1	55*	1	2	0	-2	i
O=C(NCCCN1CCCCC1)c1ccc(CS(=O)c2ccc(F)cc2)o1 (centres undefined)	.	.	.	1	.	.
CC1=NN(c2cccc(C(=O)O)c2)C(=O)/C1=C\C=C/c1ccccc1	59*	12	18	-1	-4	i
O=C(CSc1ncnc2c1oc1ccccc12)Nc1cccc(Cl)c1	51*	1	0	1	-4	i
OCCN1CN=C(Nc2nc3ccccc3s2)NC1	9	-2	1	3	4	.
CCOc1cc(/C=N\Nc2nc(-c3ccc(C)cc3)c(NC(C)=O)s2)ccc1O	97*	-1	7	2	-29	+
NC(=O)c1ccc(Oc2cccc3cccnc23)c([N+](=O)[O-])c1	9	85*	36	-1	-7	.
c1ccc2[nH]c(NCCCN3CCOCC3)nc2c1	-2	-3	0	0	5	.
CCCc1nc2nc(C)c(NS(=O)(=O)c3ccc(Cl)cc3)c(=O)n2[nH]1	.	.	.	-1	.	.
Cc1ccc(NS(=O)(=O)c2ccc(C(=O)N3CCN(c4ccccn4)CC3)cc2)cc1	80*	-8	-2	-3	3	i
CCN(CC(=O)NCc1ccc(Cl)cc1)C(=O)C1CCN(S(=O)(=O)c2ccc(OC)c(OC)c2)CC1	.	.	.	3	.	.
C=CCN1C(=O)/C(=C2/Sc3ccccc3N2C)SC1=Nc1ccccc1C	1	-2	-2	1	-15	.
O=C(O)Cn1cccc1C(=O)c1ccccc1	1	1	.	2	-19	.
COc1ccc(C(=O)Nc2cccc(-c3cc4ccccc4oc3=O)c2)cc1[N+](=O)[O-]	96*	-6	-5	.	-25	+
COC(=O)CC1C(=O)NCCN1C(=O)c1cc([N+](=O)[O-])ccc1Cl (centres undefined)	.	.	.	1	.	.
O=C(c1ccccc1)c1ccc2nc(Nc3ccccc3)c3nncn3c2c1	68*	-65	0	1	-45	i
C=CCNC(=O)c1c(N)n(-c2cccc(S(N)(=O)=O)c2)c2nc3ccccc3nc12	58*	38	80*	.	-3	i

Source: PubChem
